Where “and” joins values, the source holds several entries; their conditions need not be identical. Equal values may be shown once.
Tests used:
[1] = species: Rattus norvegicus; test: Support of Intestinal Calcium Transport mobilization response of Vitamin D-Deficient Rats on a low-calcium diet(amount 650 pmol); format: functional
Method in brief: (§1)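 Vitamin D-deficient weanling male rats kept on a 0.02% Ca diet. Compound given intraperitoneally daily for 7 days in 0.1 mL of 95:5 propylene glycol/ethanol; controls got vehicle. Killed 24 h after the last dose. Intestinal Ca transport by everted sac (proximal 10 cm), reported as S/M ratio. At least 5 rats/group; mean ± SEM; Student's t-test.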

[2] = tested on: Rattus norvegicus; test: Bone Calcium mobilization response of Vitamin D-Deficient Rats to a single Intravenous Injection (amount 260 pmol); format: functional, organism-based
Method in brief: (§2)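 Vitamin D-deficient weanling male rats, 3 weeks on a 0.47% Ca diet then 1 week on 0.02% Ca. A single intravenous dose was given in 0.1 mL of 95:5 propylene glycol/ethanol, with vehicle controls. Serum calcium was measured by automatic titrator 24 h after dosing. The rise in serum Ca on the low-Ca diet is taken as bone calcium mobilization. At least 5 rats/group; mean ± SEM.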

[3] = tested on: Rattus norvegicus; test: Intestinal Calcium Transport mobilization response of Vitamin D-Deficient Rats to a single Intravenous Injection amount 260 pmol); format: functional
Method in brief: (§3)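 Vitamin D-deficient weanling male rats, 3 weeks on a 0.47% Ca diet then 1 week on 0.02% Ca. A single intravenous dose was given in 0.1 mL of 95:5 propylene glycol/ethanol, with vehicle controls. After 24 h, the proximal 10 cm of intestine was taken for everted-sac calcium transport, expressed as serosal:mucosal (S/M) Ca ratio. At least 5 rats/group; mean ± SEM.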

[4] = species: Rattus norvegicus; test: Support of Serum Calcium Transport mobilization response of Vitamin D-Deficient Rats on a low-calcium diet(amount 650 pmol); format: functional, organism-based
Method in brief: (§4)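 Weanling male rats deficient in vitamin D, held on a low-calcium (0.02% Ca) diet, dosed intraperitoneally each day for 7 days in 0.1 mL of 95:5 propylene glycol/ethanol, with vehicle controls. Serum calcium was measured by automatic titrator 24 h after the last dose as the index of bone calcium mobilization. At least 5 rats/group; mean ± SEM; Student's t-test.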

[5] = species: Rattus norvegicus; test: Support of Serum Calcium Transport mobilization response of Vitamin D-Deficient Rats on a low-calcium diet(amount 1300 pmol); format: functional, organism-based; method in brief: as §4
[6] = species: Rattus norvegicus; test: Intestinal Calcium Transport mobilization response of Vitamin D-Deficient Rats on a low-calcium diet(amount 500 pmol); format: functional; method in brief: as §1
[7] = species: Rattus norvegicus; test: Serum Calcium Transport mobilization response of Vitamin D-Deficient Rats on a low-calcium diet(amount 500 pmol); format: functional, organism-based; method in brief: as §4
[8] = species: Rattus norvegicus; test: Support of Intestinal Calcium Transport mobilization response of Vitamin D-Deficient Rats on a low-calcium diet(amount 1300 pmol); format: functional; method in brief: as §1
[9] = species: Rattus norvegicus; test: Support of Serum Calcium Transport mobilization response of Vitamin D-Deficient Rats on a low-calcium diet(amount 1000 pmol); format: functional, organism-based; method in brief: as §4
[10] = species: Rattus norvegicus; test: Support of Serum Calcium Transport mobilization response of Vitamin D-Deficient Rats on a low-calcium diet(amount 500 pmol); format: functional, organism-based; method in brief: as §4
[11] = species: Rattus norvegicus; test: Support of Serum Calcium Transport mobilization response of Vitamin D-Deficient Rats on a low-calcium diet(amount 260 pmol); format: functional, organism-based; method in brief: as §4
[12] = species: Rattus norvegicus; test: Support of Intestinal Calcium Transport mobilization response of Vitamin D-Deficient Rats on a low-calcium diet(amount 500 pmol); format: functional; method in brief: as §1
[13] = species: Rattus norvegicus; test: Support of Intestinal Calcium Transport mobilization response of Vitamin D-Deficient Rats on a low-calcium diet(amount 1000 pmol); format: functional; method in brief: as §1
[14] = species: Rattus norvegicus; test: Support of Intestinal Calcium Transport mobilization response of Vitamin D-Deficient Rats on a low-calcium diet(amount 130 pmol); format: functional; method in brief: as §1
[15] = species: Rattus norvegicus; test: Support of Intestinal Calcium Transport mobilization response of Vitamin D-Deficient Rats on a low-calcium diet(amount 260 pmol); format: functional; method in brief: as §1
[16] = species: Rattus norvegicus; test: Support of Serum Calcium Transport mobilization response of Vitamin D-Deficient Rats on a low-calcium diet(amount 130 pmol); format: functional, organism-based; method in brief: as §4
[17] = tested on: Rattus norvegicus; test: Bone Calcium mobilization response of Vitamin D-Deficient Rats to a single Intravenous Injection of (amount 260 pmol); format: functional, organism-based; method in brief: as §2
[18] = tested on: Rattus norvegicus; test: Intestinal Calcium Transport mobilization response of Vitamin D-Deficient Rats to a single Intravenous Injection of D3 (amount 260 pmol); format: functional; method in brief: as §3

Row | Structure (SMILES) | Ca2+ transport [1] | Serum Ca2+ [2] | Ca2+ transport [3] | Serum Ca2+ [4] | Serum Ca2+ [5] | Ca2+ transport [6] | Serum Ca2+ [7] | Ca2+ transport [8] | Serum Ca2+ [9] | Serum Ca2+ [10] | Serum Ca2+ [11] | Ca2+ transport [12] | Ca2+ transport [13] | Ca2+ transport [14] | Ca2+ transport [15] | Serum Ca2+ [16] | Serum Ca2+ [17] | Ca2+ transport [18]
1 | C=C1/C(=C\C=C2/CCC[C@@H]3C([C@H](C)CCCC(C)(C)O)CC[C@@H]23)C[C@@H](O)C[C@@H]1O (some centres undefined) | 5.4 | 4.4 | 3.9 | 5.2 | 5.6 | 4.1 | 5.1 | 5.5 | – | – | – | – | – | – | – | – | – | –
2 | C[C@H](CCCC(C)(C)O)C1CC[C@H]2/C(=C/C=C3C[C@@H](O)C[C@H](O)C3)CCC[C@H]12 (some centres undefined) | – | – | – | – | – | – | – | – | 5.5 | 5.6 | 4.9 | 6.2 | 6.9 | 3.7 | 4.8 | 4.8 | – | –
3 | C=C1/C(=C\C=C2/CCC[C@]3(C)[C@@H]([C@H](C)CCCC(C)(C)O)CC[C@@H]23)C[C@@H](O)C[C@@H]1O [CALCITRIOL] | – | – | – | – | – | 5.7 | 5.5 | – | – | – | 5.4 and 7.1 | – | – | 6.8 | 7.6 | 5.8 | 4.8 | 5
